This is an account of results in ChEMBL document CHEMBL1127070, “Synthesis and binding properties of MK-801 isothiocyanates; (+)-3-isothiocyanato-5-methyl-10,11-dihydro-5H-dibenzo[a,d]cyclohepten- 5,10-imine hydrochloride: a new, potent and selective electrophilic affinity ligand for the NMDA receptor-coupled phencyclidine binding site” (J Med Chem, 1993).

For experiment [1], the target named is T1, Glutamate NMDA receptor (Rattus norvegicus) (UniProt P35439+Q00959+Q00960+Q00961+Q62645+Q8VHN2+Q9R1M7). The experiment in a line: Tested for the % inactivation of [3H]dizocilpine binding to NMDA receptor at 10 uM). The class given is protein-complex assay. In outline: (§1)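 Thawed rat brain homogenates pretreated with isothiocyanate for 30 min at 5 °C. Washed three times with buffer containing 100 μM glutamate, 30 μM glycine and 300 μM MgCl2, which removes reversible ligand. Binding of 2 nM (+)-[3H]-3 then measured as in the reversible assay. % inactivation is versus similarly washed untreated controls. Triplicates, mean ± SEM of ≥2 experiments.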

Experiment [2] has as its target Glutamate NMDA receptor. The experiment in a line: Tested for the inhibition of [3H]dizocilpine binding to N-methyl-D-aspartate (NMDA) receptor-coupled phencyclidine binding site. The class given is protein-complex assay. The procedure, abridged:
(§2)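 Rat brain membranes (Sprague–Dawley, whole brain minus cerebellum) in 5 mM Tris-HCl pH 7.4, washed by repeated 20000g spins. Incubation with 2 nM (+)-[3H]-3, 10 μM glutamate and 10 μM glycine for 90 min at 5 °C. Nonspecific binding defined with 10 μM (+)-3. Filtration, then scintillation counting.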

Experiment [3] addresses Mu-type opioid receptor (Rattus norvegicus, UniProt P33535). The experiment in a line: Tested for in vitro inhibition of the displacement of [3H]FOXY from mu opioid receptor. The procedure, abridged:
(§3)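 Reversible and wash-resistant displacement assays used published protocols, with extra washes added to remove unreacted compound. Final radioligand levels were [3H]flunitrazepam 1 nM, (+)-[3H]pentazocine 3 nM, [3H]FOXY 2 nM, [3H]QNB 0.5 nM and [3H]mazindol 5 nM. Test compound went up to 100 μM. Runs were in triplicate, with at least two experiments. Ki came from Cheng-Prusoff.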
A general note: Displacement assays read how much labelled ligand stays bound in the presence of the test substance.

Experiment [4] addresses Muscarinic acetylcholine receptor. The experiment in a line: Tested for in vitro inhibition of the displacement of [3H]quinuclidinyl benzilate muscarinic receptor. The class given is protein assay.
Experiment [5] concerns the target Sigma non-opioid intracellular receptor 1 (Rattus norvegicus, UniProt Q9R0C9). The experiment in a line: Tested for in vitro inhibition of the displacement of (+)-[3H]pentazocine from sigma opioid receptor. In outline:
as §3

Experiment [6] deals with Glutamate NMDA receptor. The experiment in a line: Tested for in vitro inhibition of the displacement of (+)-[3H]dizocilpine from NMDA receptor. The class given is protein-complex assay. The procedure, abridged:
as §2

The target in experiment [7] is Sodium-dependent dopamine transporter (Rattus norvegicus) (UniProt P23977). The experiment in a line: Tested for in vitro inhibition of the displacement of [3H]mazindol from dopamine transporter.
In experiment [8] the target is Glutamate NMDA receptor. The experiment in a line: Tested for in vitro inhibition of the displacement of [3H]1-[1-(2-thieny])cyclohexyl] peridine from NMDA receptor. The class given is protein-complex assay.
Experiment [9] has as its target GABA-A receptor; anion channel. The experiment in a line: In vitro inhibition of [3H]flunitrazepam displacement from GABA-A receptor. The class given is protein-complex assay, Rattus norvegicus. The procedure, abridged: as §3
In experiment [10] the target is T1, Glutamate NMDA receptor (Rattus norvegicus). The experiment in a line: Tested for % inactivation of the displacement of [3H]1-[1-(2-thieny])cyclohexyl] peridine from NMDA receptor by 100 nM. The class given is protein-complex assay.
The target is the same in experiment [11]. The experiment in a line: Tested for % inactivation of the displacement of (+)-[3H]dizocilpine from NMDA receptor by 100 nM. The class given is protein-complex assay. The procedure, abridged:
as §1

In experiment [12] the target is Muscarinic acetylcholine receptor. The experiment in a line: Tested for in vitro inhibition of the displacement of [3H]QNB from CNS receptor. The class given is protein assay. The procedure, abridged:
as §3

Usually Ki stands for the dissociation constant of the complex between target and ligand, obtained from inhibition or displacement. The low end stands for a stronger hold on the target, the high end for a looser hold on the target.

Some results are limits rather than exact numbers.

Chain of Sodium-dependent dopamine transporter (Rattus norvegicus) (P23977 whole entry, looked up): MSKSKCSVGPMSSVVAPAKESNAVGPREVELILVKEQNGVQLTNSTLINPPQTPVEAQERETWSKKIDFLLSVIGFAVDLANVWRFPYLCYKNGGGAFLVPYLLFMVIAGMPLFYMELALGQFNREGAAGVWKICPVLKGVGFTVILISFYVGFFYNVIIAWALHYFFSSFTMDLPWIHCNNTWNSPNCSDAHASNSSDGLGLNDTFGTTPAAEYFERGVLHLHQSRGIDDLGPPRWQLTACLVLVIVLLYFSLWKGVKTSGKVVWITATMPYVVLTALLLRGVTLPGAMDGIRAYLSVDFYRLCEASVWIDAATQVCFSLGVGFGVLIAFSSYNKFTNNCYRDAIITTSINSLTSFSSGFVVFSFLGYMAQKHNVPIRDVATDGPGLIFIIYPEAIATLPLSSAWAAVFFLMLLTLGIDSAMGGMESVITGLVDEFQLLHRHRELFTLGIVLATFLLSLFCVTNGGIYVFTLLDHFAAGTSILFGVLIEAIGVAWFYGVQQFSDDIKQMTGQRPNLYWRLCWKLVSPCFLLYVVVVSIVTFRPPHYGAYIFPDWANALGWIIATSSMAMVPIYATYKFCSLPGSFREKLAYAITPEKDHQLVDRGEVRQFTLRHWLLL
Chain of Mu-type opioid receptor (P33535 whole entry): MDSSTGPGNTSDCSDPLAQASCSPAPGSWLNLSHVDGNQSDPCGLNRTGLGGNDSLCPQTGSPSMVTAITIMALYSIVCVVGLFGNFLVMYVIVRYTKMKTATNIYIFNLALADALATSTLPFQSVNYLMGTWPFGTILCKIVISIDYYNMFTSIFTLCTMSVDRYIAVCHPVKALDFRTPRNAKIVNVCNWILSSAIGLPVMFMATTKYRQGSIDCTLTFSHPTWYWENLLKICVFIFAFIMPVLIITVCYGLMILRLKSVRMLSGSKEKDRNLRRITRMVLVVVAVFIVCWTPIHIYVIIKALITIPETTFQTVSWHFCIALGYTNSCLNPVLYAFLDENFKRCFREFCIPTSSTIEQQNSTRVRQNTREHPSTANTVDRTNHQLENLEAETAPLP
Chain of Sigma non-opioid intracellular receptor 1 (Q9R0C9 whole entry): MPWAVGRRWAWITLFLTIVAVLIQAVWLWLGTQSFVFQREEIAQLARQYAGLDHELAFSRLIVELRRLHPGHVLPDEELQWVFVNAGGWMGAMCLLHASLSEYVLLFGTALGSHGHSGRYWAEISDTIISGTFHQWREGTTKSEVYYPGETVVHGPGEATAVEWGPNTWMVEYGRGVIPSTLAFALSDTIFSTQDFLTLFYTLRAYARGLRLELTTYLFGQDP

`CC[C@]1(c2cccc(N=C=S)c2)OC[C@H]([C@@H]2CCCCN2)O1` gave an Activity in experiment [1] of 55%. The same molecule came in with an inhibitory constant (Ki) in [2] of 0.094 µM.

In turn, `C[C@]12N[C@H](Cc3cc(N=C=S)ccc31)c1ccccc12` displayed a Ki in experiment [2] of 0.843 µM.

Molecule `S=C=Nc1cccc(C2(N3CCCCC3)CCCCC2)c1` had a Ki in experiment [2] of 0.535 µM.

Consider `C[C@]12N[C@H](Cc3ccc(N=C=S)cc31)c1ccccc12` (stereo in doubt; (+)-8a) [listing 1 of 2 here], for which the Ki in experiment [3] is over 100 µM; in experiment [4] it was over 100 µM; in experiment [5] it was 4.81 µM; in experiment [6], 0.037 µM; in experiment [7], 6.95 µM; in [8], 0.132 µM. The results for the Ki in experiment [2] and in [9] were 0.037 µM and over 100 µM, respectively.

For `C[C@]12N[C@H](Cc3ccc(N=C=S)cc31)c1ccccc12` (stereo in doubt; (+)-8a) [listing 2 of 2 here], the Activity in [10] amounted to 50%; in [1], 56%; in experiment [11] it was 53%.

In experiment [2], `C[C@]12N[C@H](Cc3ccc(N=C=S)cc31)c1ccccc12` (stereo in doubt; (-)-8a) gave a Ki of 0.838 µM.

With `C[C@]12N[C@H](Cc3ccccc31)c1ccccc12` [DIZOCILPINE], the Ki in experiment [3] was over 100 µM; in experiment [12], over 100 µM; in experiment [7] it was 40.9 µM; in experiment [9], over 100 µM.
